Only some compounds are listed: those with a hit (about 3.6% of all), similar ones and a draw of the others.
SENP1 inh = inhibitors of human SENP1 SUMO protease catalytic domain; Q9P0U3; recombinant SENP1 catalytic domain, CyPet-SUMO1-YPet FRET cleavage; inhibition, % at 10 µM; 360,000 tested, 0.21% active; AID 624204;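 active means inhibition at least 30% at 10 µM, raw YFP signal under a set limit, fluorescence ratio 0.5 to 1.5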;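 further: 0% = enzyme with DMSO and 100% = no enzyme wells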
Target sequence (Q9P0U3 419-644 limits assumed): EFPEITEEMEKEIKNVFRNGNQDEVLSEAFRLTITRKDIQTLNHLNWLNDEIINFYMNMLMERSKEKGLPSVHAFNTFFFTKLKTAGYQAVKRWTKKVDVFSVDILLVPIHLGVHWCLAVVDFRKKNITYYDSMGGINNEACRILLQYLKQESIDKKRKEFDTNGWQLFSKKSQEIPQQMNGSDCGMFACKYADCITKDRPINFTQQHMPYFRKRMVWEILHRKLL
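material = recombinant human SENP1 catalytic domain, His6-tagged | quantity = 20 pM enzyme | reagent = 25 nM SUMO1 FRET substrate | compound dosing = 10 µM single point, 0.5% DMSO | timing = 50 min enzyme reaction, room temperature, light-protected | detection = FRET, CFP and YFP emission | control set = no-enzyme low, enzyme-DMSO high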
GRIN3A LBD mod = modulates the human NR3A ligand-binding domain. NR3A LBD differential scanning fluorimetry, Tm shift; 0% = protein alone, 100% = glycine-bound protein. Tm shift relative to glycine control, % at 25 µM. 340,000 tested, 2.5% active;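 active means melting temperature shift of at least 10% of the positive control shift, at one fixed dose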
UCH37 DUB inh = blocks the human deubiquitinase UCH37; inhibition, % (test concentration not listed); purified proteasome/UCH37, Ub-AMC cleavage fluorescence; 330,000 tested, 0.33% active; Q9Y5K5;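 active means mean inhibition over replicate wells above about 20%, limit read from the data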;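 further: 0% = compound-free wells with enzyme and 100% = wells lacking proteasome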
Target sequence (Q9Y5K5 whole entry, looked up): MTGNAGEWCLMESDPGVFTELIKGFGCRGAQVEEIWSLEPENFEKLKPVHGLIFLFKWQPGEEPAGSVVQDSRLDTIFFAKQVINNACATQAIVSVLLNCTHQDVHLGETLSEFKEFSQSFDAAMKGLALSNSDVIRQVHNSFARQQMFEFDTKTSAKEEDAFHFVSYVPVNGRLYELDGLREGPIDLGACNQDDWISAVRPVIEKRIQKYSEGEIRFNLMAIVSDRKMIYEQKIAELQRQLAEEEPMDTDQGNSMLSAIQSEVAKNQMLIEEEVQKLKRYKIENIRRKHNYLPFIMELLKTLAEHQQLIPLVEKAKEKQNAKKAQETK
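Schedule: 30 min plus 25 min, room temperature / Material: human UCH37 within purified proteasomes / Technique: AMC fluorescence intensity at 355/460 nm / Buffer or medium: pH 7.4 Tris-HCl (50 mM) with ovalbumin, ATP-MgCl2, DTT / Controls: wells without proteasome as full block, compound-free enzyme plus substrate as uninhibited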
NadD block = blocks S. aureus nicotinate mononucleotide adenylyltransferase; 360,000 tested, 0.78% active; inhibition, % at 20 µM; purified NadD enzyme, colorimetric absorbance read-out; in the data active means inhibition above about 26%
ATG4B inh = blocks human ATG4B protease cleavage of LC3 substrate; AID 504462; ATG4B cleavage of LC3-PLA2, NBD-HPC fluorescence, 1 h; Q9Y4P1; inhibition, % at 8.33 µM; 340,000 tested, 0.51% active; in the data active means inhibition above about 40%
NadD inh conf = confirmation of Staphylococcus aureus NadD inhibitors. inhibition, % at 20 µM. purified S. aureus NadD, colorimetric enzyme assay. shares compounds with NadD block. 2,000 tested, 13% active; in the data active means inhibition mostly above about 42%, no sharp cut-off; inactive means mostly below about 42%
An asterisk follows results filed as active; / = no result given.

SMILES | SENP1 inh | GRIN3A LBD mod | UCH37 DUB inh | NadD block | ATG4B inh | NadD inh conf
CN(C)S(=O)(=O)c1ccc2nc(NC(=O)c3cccs3)sc2c1 | 3 | 2 | 5 | -6 | -4 | /
O=C(O)c1ccc(-n2nnnc2SCc2ccccc2F)cc1 | 1 | 1 | 1 | 4 | -4 | /
CC(C)C[C@@H](CN)NC(=O)c1nc[nH]c1C(=O)N[C@@H](C)C(=O)CNC[C@H](CC(C)C)NC(=O)c1nc[nH]c1C(=O)N[C@@H](Cc1ccccc1)C(=O)O | -1 | 0 | / | 32* | -1 | 46
c1ccc(OCCNc2nc(NCC3CC3)nc3cc(-c4ccccc4)sc23)cc1 | -2 | / | / | 33* | / | 19
O=C(Nc1ccc2oc(-c3cccnc3)nc2c1)c1ccc2c(c1)OCCO2 | -23 | -16 | -11 | 33* | 7 | 3
COc1ccc(C=NNC(=S)NCC2CCCO2)cc1 (configuration not stated) | / | / | 7 | / | / | /
C=CCNC(=S)NN=Cc1ccc(-c2ccc(OC)cc2)o1 | / | / | -34 | / | / | /
O=C1NN(c2ccccc2)C(=O)/C1=C/c1ccc(-c2ccc(C(=O)O)cc2)o1 | -37 | 2 | -20 | 8 | 10 | /
COc1ccc(N2CCN(S(=O)(=O)c3cn(C)c(=O)n(C)c3=O)CC2)cc1 | 2 | 0 | 0 | 3 | -2 | /
O=C(NN=Cc1cccc(OC(=O)c2cccc(Br)c2)c1)c1cccnc1 | / | / | 1 | / | / | /
CC(C)C(=NNS(=O)(=O)c1ccc(Br)cc1)c1cccs1 | / | / | 4 | / | / | /
CCc1nnc(NCC(=O)N2CCc3ccccc32)s1 | -11 | -4 | 1 | 45* | 11 | 46
Nc1nc(-c2cc(O)ccc2[N+](=O)[O-])cc(-c2ccccc2)c1[N+](=O)[O-] | -26 | 11* | / | 53* | 0 | 8
O=C(NN=Cc1cc2c(cc1Cl)OCO2)c1ccncc1 | / | / | 0 | / | / | /
COc1ccc2c(c1)nc(-c1cccc(Br)c1)c(=O)n2C(c1ccccn1)c1nc2ccccc2[nH]1 (configuration not stated) | -84 | / | / | 46* | / | 32
O=c1c2sc3nc(N4CCOCC4)c4c(c3c2ncn1C(c1ccccc1)c1ccccc1)CCCC4 | 0 | -1 | -58 | 32* | 0 | 1
O=C(COC(=O)/C=C/c1ccc(Br)o1)Nc1ccc2[nH]c(=O)[nH]c2c1 | -17 | / | / | 29* | / | 2
Clc1ccc(Cn2cc(C=Nn3cnnc3)c3ccccc32)c(Cl)c1 | / | / | 2 | / | / | /
CCOc1cccc(-c2c(C(=O)NN=Cc3cccs3)nnn2-c2nonc2N)c1 | / | / | 3 | / | / | /
Cc1ccc(C=NNC(=O)c2c[nH]c3ccccc23)o1 | / | / | 8 | / | / | /
Cc1nc(N)sc1C(=O)NN=Cc1ccco1 | / | / | 2 | / | / | /
CCc1ccc(N(CC(=O)NCc2ccco2)C(=O)CCC(=O)Nc2ccccn2)cc1 | -1 | -1 | 1 | 24* | 0 | 4
CCOC(=O)c1c(NC(=O)CSc2nc3cc(Cl)ccc3c(=O)n2Cc2ccco2)sc(C(=O)N(C)C)c1C | -1 | 1 | -4 | 39* | -3 | 8
C#CCn1c(=NC(=O)c2cc(-c3cccs3)nc3ccccc23)sc2cc(S(N)(=O)=O)ccc21 | -31 | 15* | -188 | 53* | 10 | 55*
O=C1NC[C@@H](CCCCN2C[C@H](Cc3ccc(O)cc3)N(CCC3CCCCC3)C(=O)C2=O)N(CC2CCCCC2)C1=O | -3 | / | / | 44* | / | 47*
SMILES | SENP1 inh | GRIN3A LBD mod | UCH37 DUB inh | NadD block | ATG4B inh | NadD inh conf
O=C(Nc1nc(-c2ccccn2)cs1)c1ncc(Cl)c(Cl)c1Cl | -3 | -2 | -2 | 36* | 39 | 5
COc1ccc(C(=O)Nc2cccc(-c3cc4ccccc4oc3=O)c2)cc1[N+](=O)[O-] | 1 | 11* | 5 | 35* | 23 | 10
CCOc1ccc(C=Nn2c(SC)nnc2-c2ccccc2)cc1OCC | / | / | 2 | / | / | /
CCCNC(=O)c1ccc(C2SCC(=O)N2Cc2ccccc2)cc1 (configuration not stated) | 1 | -2 | 4 | 4 | -5 | /
O=C(c1cc2sccc2n1Cc1ccccc1)N1CCN(c2nc3ccccc3s2)CC1 | -4 | -1 | 6 | 34* | -10 | 21
C/C(C=NNC(=O)c1ccc2nc(C)[nH]c2c1)=C\c1ccccc1 | / | / | 7 | / | / | /
COc1ccc(-c2nc3c(c(SCC(=O)Nc4cccc(O)c4)n2)Cc2c(CO)cnc(C)c2O3)cc1 | -9 | 8 | 4 | 50* | 3 | 18
O=C(NNc1nc(-c2ccccc2)c2cc(Br)ccc2n1)c1ccc(S(=O)(=O)N2CCCCC2)cc1 | 5 | 8 | 0 | 37* | 8 | 25
c1ccc(-c2cc(-c3nnc4n3N=C(c3ccc5ccccc5c3)CS4)[nH]n2)cc1 | 3 | 6 | 9 | 55* | -13 | 4
CN(C)S(=O)(=O)c1ccc(C(=O)Nc2cc(S(=O)(=O)Nc3ccccc3Cl)ccc2N2CCCCC2)cc1 | 6 | 0 | -3 | 29* | -5 | 32
NC(=S)NNc1cccc2cccnc12 | 4 | 1 | 5 | 34* | -2 | 18
O=C1CCCC2=C1C(c1ccco1)Nc1ccc(C(=O)c3ccccc3)cc1N2 (configuration not stated) | 1 | -2 | -2 | 35* | 4 | 2
Cc1cc(NN=Cc2cccc(Cl)c2)nc(NCc2ccccc2)n1 | / | / | 3 | / | / | /
COc1cc(C=NNc2ccc(Cl)cc2)ccc1OC(=O)c1cccs1 | / | / | 5 | / | / | /
Cc1csc(N=Cc2ccc([N+](=O)[O-])o2)n1 | -9 | / | / | 36* | / | 22
Cn1cnnc1SCC(=O)NN=Cc1ccc(OCC(N)=O)cc1 | / | / | 4 | / | / | /
COc1ccc(C=NNC(=O)CNC(=O)c2ccc(S(=O)(=O)N3CCCC3)cc2)c(OC)c1 | / | / | 5 | / | / | /
CC(C)c1ccc(NC(=O)c2cc(S(=O)(=O)N3CCCC3)c[nH]2)cc1 | 2 | -11 | 7 | 0 | -3 | /
CCOC(=O)NN=Cc1cn(Cc2ccc(Cl)cc2)c2ccccc12 | / | / | 4 | / | / | /
Cc1ccc(NS(=O)(=O)c2cc(Br)cnc2N)c(Cl)c1 | 2 | -7 | 5 | 2 | 8 | /
CC(C)C[C@@H](CNCC(=O)[C@H](Cc1c[nH]c2ccccc12)NC(=O)c1[nH]cnc1C(=O)N[C@@H](C)CN)NC(=O)c1nc[nH]c1C(=O)N[C@@H](Cc1ccccc1)C(=O)O | -19 | 2 | / | 34* | 16 | 43
O=C(c1ccc(OCCN2CCCCC2)cc1)c1c(-c2ccc(O)cc2)sc2cc(O)ccc12 | 2 | -6 | 2 | 33* | -7 | -3
S=C(NCCc1ccccc1)NN=Cc1c(Cl)cccc1Cl | / | / | 2 | / | / | /
Cc1cc2cc(C(c3nnnn3Cc3ccco3)N3CCc4ccccc43)c(=O)[nH]c2cc1C (configuration not stated) | -68 | -6 | -90 | 32* | 7 | 26

High-throughput results as filed in PubChem BioAssay.
